High-throughput results deposited in PubChem BioAssay by several laboratories.
MC4R ag barr – activates human MC4R beta-arrestin recruitment; P32245; U2OS MC4R beta-arrestin complementation, luminescence; percent of melanotan II response, DMSO zero; activation, % at 8.9 µM; 0.98% of 360,000 active; AID 540308;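 active means activation above a per-plate cutoff, the mean activation of sample wells on that plate plus 3 SD, cut at about 8% in these data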
Target sequence (P32245 whole entry, looked up): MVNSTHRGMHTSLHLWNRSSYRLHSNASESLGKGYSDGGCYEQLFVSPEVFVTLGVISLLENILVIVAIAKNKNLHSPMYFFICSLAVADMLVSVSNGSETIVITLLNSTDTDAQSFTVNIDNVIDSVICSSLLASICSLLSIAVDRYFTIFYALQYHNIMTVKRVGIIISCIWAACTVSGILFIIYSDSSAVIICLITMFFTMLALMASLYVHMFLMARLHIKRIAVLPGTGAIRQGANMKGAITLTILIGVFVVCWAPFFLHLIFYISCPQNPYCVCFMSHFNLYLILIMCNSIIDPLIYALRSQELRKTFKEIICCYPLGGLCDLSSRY
MC4R antag cAMP – antagonists of human melanocortin 4 receptor (MC4R). P32245. MC4R-expressing cells, MTII-stimulated cAMP, LANCE TR-FRET. inhibition, % at 6.5 µM. 0.48% of 360,000 active. AID 540295;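 active means inhibition above its plate's cutoff, the mean of tested wells on that plate plus 3 SD, cut at about 29% in these data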;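 further: 0% = Melanotan II alone and 100% = Melanotan II plus saturating MCL0020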
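system = U2OS cells with stable human MC4R expression | also added = Melanotan II challenge after compound preincubation | dosing = one concentration, 6.5 µM nominal | incubation = compound 30 min, challenge 1 h, detection 1 h | measured by = TR-FRET with Eu-cAMP and labeled anti-cAMP, 671 nm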
aDG glyco act – increases alpha dystroglycan glycosylation; Pro5-aDG cells, alpha-DG glycosylation AlphaScreen (IIH6); 0% Pro5, 100% B10-LARGE cell signal; activation, % at 10 µM; 0.22% of 360,000 active;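 active means activation of at least 8% versus controls, or a plate z-score of at least 8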;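 further: Pro5 are CHO cells carrying HIG-tagged alpha-DG that lacks glycosylation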
NTR1 agonist – agonists of human neurotensin receptor NTR1 | NTR1-U2OS beta-arrestin-GFP spot imaging, agonist mode | activation, % at 20 µM | P30989 | AID 493036 | 0.17% of 330,000 active;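 active means activation at or above 40% of the spot to cytoplasm intensity ratio, with at least 20 cells analyzed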;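 further: 0% = DMSO without peptide and 100% = 100 nM NTR1 peptide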
Tb MetRS inh – Trypanosoma brucei MetRS inhibition. purified T. brucei MetRS, ATP depletion, Kinase-Glo luminescence. inhibition, % at 11.9 µM. 0.4% of 360,000 active. AID 624268;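 active means inhibition above a per-plate cutoff of the control wells' mean inhibition plus 3 SD, cut at about 5.5% in these data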;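 further: 0% = DMSO wells median and 100% = median of wells with control inhibitor compound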
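technique = Kinase-Glo luminescence, ATP depletion format | system = purified MetRS (methionyl-tRNA synthetase) enzyme from Trypanosoma brucei | timing = 15 min preincubation, 2 h reaction, all 25 °C | evaluation = percent inhibition versus plate control medians | dosing = single dose, 11.9 µM final nominal, 0.9% final DMSO | also added = substrates ATP, L-methionine and bulk Escherichia coli tRNA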
TAG inh – reduces triacylglycerol accumulation in H9c2 cells. inhibition, % at 12.5 µM. Nile Red lipid (TAG) fluorescence; cells loaded with 200 µM oleic acid. 0.66% of 230,000 active;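 active means pattern-corrected inhibition of lipid staining of at least 50% with the nuclear-stain viability signal not falling by more than 50%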;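 further: 0% = DMSO wells and 100% = triacsin C control wells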
* = called active by the depositor. Only some compounds are listed: those with a hit (about 2.4% of all), similar ones and a draw of the others.

OC(c1ccc(-c2ccccc2)cc1)c1ncc(-c2ccc(C(F)(F)F)cc2)[nH]1 (centres undefined) was read as MC4R ag barr 9.5*, MC4R antag cAMP 11, aDG glyco act 0, Tb MetRS inh 0 and TAG inh -12.
For C=CCNC(=O)c1c(N)n(-c2ccc3c(c2)OCO3)c2nc3ccccc3nc12 the results were MC4R ag barr 8.7*, MC4R antag cAMP 3, aDG glyco act 0, NTR1 agonist 1 and Tb MetRS inh -1.
CCOc1ccc(N2C(=O)/C(=C/c3cccs3)N(CC(=O)OC)C2=S)cc1 was read as MC4R ag barr 20*, MC4R antag cAMP 4, aDG glyco act 0, NTR1 agonist 1 and Tb MetRS inh 0.
`COc1cc(/C=N/Nc2nc(C)nc3c2cnn3-c2ccccc2)ccc1O` gave MC4R ag barr 1, MC4R antag cAMP -43, aDG glyco act -1, Tb MetRS inh 0 and TAG inh 57*.
O=C(N/N=C/c1cc([N+](=O)[O-])ccc1O)c1cccc2cc[nH]c12 was read as MC4R ag barr -2, MC4R antag cAMP 4, aDG glyco act 0, NTR1 agonist 7, Tb MetRS inh -1 and TAG inh 61*.
`O=C(Nc1cccc(-c2cnc3ccccc3n2)c1)c1ccco1` gave MC4R ag barr -1, MC4R antag cAMP 19, aDG glyco act 0, NTR1 agonist 1, Tb MetRS inh 0 and TAG inh -11.
For CCCCN(C)c1c(C)nc2ccc(C(=O)NCCOc3ccc(OC)cc3)cn12 the results were MC4R ag barr 2, MC4R antag cAMP 5, aDG glyco act 2, Tb MetRS inh 0 and TAG inh -36.
For O=[N+]([O-])c1ccc(-c2ccc(/C=N/Nc3nc(N4CCCC4)nc(N4CCCC4)n3)o2)cc1 the results were MC4R ag barr -2, MC4R antag cAMP 2, aDG glyco act 0, NTR1 agonist 12, Tb MetRS inh 0 and TAG inh 18.
`COCCc1ccc(OC2(C)CCN(Cc3ccc(OC)c4ccccc34)C2)cc1` (centres undefined) gave MC4R ag barr 1, MC4R antag cAMP -4, aDG glyco act 0, Tb MetRS inh 1 and TAG inh -11.
CCOC(=O)C1(C)CCCCCN1C(=O)c1ccc(N(C)C)cc1 (centres undefined) was read as MC4R ag barr 0, MC4R antag cAMP 7, aDG glyco act 0, Tb MetRS inh 0 and TAG inh -1.
Screening COc1ccc2c(c1)sc1nc(-c3ccccc3)cn12 returned MC4R ag barr -2, MC4R antag cAMP -21, aDG glyco act 14*, NTR1 agonist 4, Tb MetRS inh -2 and TAG inh 45.
For CCCN1CCC(=NNc2ccc(S(=O)(=O)N3CCOCC3)cc2[N+](=O)[O-])CC1 the results were MC4R ag barr 1, MC4R antag cAMP -16, aDG glyco act 0, NTR1 agonist 7 and Tb MetRS inh -1.
`CCCn1cnnc1CNC(=O)[C@H]1O[C@@H](n2ccc(=O)[nH]c2=O)[C@H](O)[C@@H]1O` gave aDG glyco act 1 and Tb MetRS inh 1.
Screening COc1ccc2cc3cc(C(=O)Nc4ccccc4N4CCN(C)CC4)oc3nc2c1 returned MC4R ag barr -2, MC4R antag cAMP -2, aDG glyco act -1, NTR1 agonist 10, Tb MetRS inh 0 and TAG inh 53*.
`CCCCN1CC(N2CCN(C(=O)c3ccco3)CC2)CS1(=O)=O` (centres undefined) gave aDG glyco act 0 and Tb MetRS inh -1.
For CC(C)(C)NC(=O)C(c1ccnc2ccccc12)n1c(=O)c(-c2cc3ccccc3[nH]2)nc2ccccc21 (centres undefined) the results were aDG glyco act 2 and Tb MetRS inh 0.
For Cc1cc(NC(=O)C2CCCN(S(=O)(=O)c3c(C)noc3C)C2)no1 (centres undefined) the results were MC4R ag barr -1, MC4R antag cAMP -1, aDG glyco act 0, NTR1 agonist 0, Tb MetRS inh 0 and TAG inh -16.
O=C(COC(=O)/C=C/c1cc(Br)ccc1F)Nc1ccc2[nH]c(=O)[nH]c2c1 was read as MC4R ag barr 8.9*, MC4R antag cAMP 2, aDG glyco act 0, NTR1 agonist 1, Tb MetRS inh 0 and TAG inh 4.
For CCOc1ccc(-n2c(C)cc(C(=O)CCl)c2C)cc1 the results were MC4R ag barr -4, MC4R antag cAMP 1, aDG glyco act 0, NTR1 agonist 12, Tb MetRS inh 0 and TAG inh 59*.
`CC1(C(=O)NS(=O)(=O)Cc2cccc(Cl)c2)CCN1C(=O)CCc1cccs1` (centres undefined) gave MC4R ag barr 0, MC4R antag cAMP -5, aDG glyco act 0, Tb MetRS inh 0 and TAG inh -3.
For OC(c1ccccc1)c1ncc(-c2ccccc2Cl)[nH]1 (centres undefined) the results were MC4R ag barr -2, MC4R antag cAMP -12, aDG glyco act 0, Tb MetRS inh 0 and TAG inh -13.
For c1ccc2c(c1)[nH]c1c(NCC3CCCO3)ncnc12 (centres undefined) the results were MC4R ag barr 0, MC4R antag cAMP 3, aDG glyco act 2, NTR1 agonist 0, Tb MetRS inh 54* and TAG inh -18.
Screening O=C(CCl)Nc1cccc(Oc2ccccc2)c1 returned MC4R ag barr 8.9*, MC4R antag cAMP -5, aDG glyco act 0, NTR1 agonist -1, Tb MetRS inh -1 and TAG inh 31.
For Cc1ccc(C(=O)N/N=C/c2ccc([N+](=O)[O-])s2)cc1 the results were MC4R ag barr 3, MC4R antag cAMP -16, aDG glyco act 13*, NTR1 agonist 1, Tb MetRS inh -1 and TAG inh -7.
